Measurements published in ChEMBL document CHEMBL2440021, “Discovery of β2 Adrenergic Receptor Ligands Using Biosensor Fragment Screening of Tagged Wild-Type Receptor” (ACS Med Chem Lett, 2013).
Calls of active or inactive are those of the source. The rule behind the calls is not given here.

Legend:
[1] = biological target: T1, Beta-2 adrenergic receptor (Homo sapiens, UniProt P07550); assay: Binding affinity to N-terminal FLAG-tagged C-terminal His-10-tagged human beta2 adrenoceptor expressed in insect Sf9 cells by surface plasmon resonance analysis in presence of maltose neopentyl glycol
Method in brief: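 Same NTA chip capture of His-10-tagged purified receptor as the primary SPR screen, but the binding run was done in MNG detergent. KD by SPR.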
Target sequence in this assay (P07550 whole entry): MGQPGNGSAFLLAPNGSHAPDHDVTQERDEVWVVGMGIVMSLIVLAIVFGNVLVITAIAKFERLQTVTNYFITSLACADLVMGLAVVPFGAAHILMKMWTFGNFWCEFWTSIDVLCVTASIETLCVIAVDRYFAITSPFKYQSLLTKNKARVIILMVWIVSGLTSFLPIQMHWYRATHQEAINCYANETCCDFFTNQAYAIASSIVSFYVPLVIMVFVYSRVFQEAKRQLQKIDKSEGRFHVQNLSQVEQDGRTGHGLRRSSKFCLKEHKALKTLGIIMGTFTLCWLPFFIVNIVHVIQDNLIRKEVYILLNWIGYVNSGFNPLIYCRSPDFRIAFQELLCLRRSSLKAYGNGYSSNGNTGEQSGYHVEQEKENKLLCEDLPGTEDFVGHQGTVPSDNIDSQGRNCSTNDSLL

[2] = biological target: Vasopressin V2 receptor (Homo sapiens) (UniProt P30518); assay: Antagonist activity at AVPR2 (unknown origin) assessed as inhibition of [Arg8]-Vasopressin induced cAMP production at 10 to 100 uM; assay type: functional
Vasopressin V2 receptor (Homo sapiens), sequence (P30518 whole entry): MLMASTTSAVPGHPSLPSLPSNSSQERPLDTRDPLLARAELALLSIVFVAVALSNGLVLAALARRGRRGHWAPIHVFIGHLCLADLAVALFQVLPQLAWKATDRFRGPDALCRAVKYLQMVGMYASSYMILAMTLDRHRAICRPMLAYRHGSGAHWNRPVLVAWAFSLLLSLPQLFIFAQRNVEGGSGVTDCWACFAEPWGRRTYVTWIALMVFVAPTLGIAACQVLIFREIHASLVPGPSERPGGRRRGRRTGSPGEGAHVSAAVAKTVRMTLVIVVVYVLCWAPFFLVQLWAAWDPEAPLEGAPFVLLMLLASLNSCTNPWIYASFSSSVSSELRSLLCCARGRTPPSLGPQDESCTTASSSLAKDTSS

[3] = biological target: T1, Beta-2 adrenergic receptor; assay: Binding affinity to N-terminal FLAG-tagged C-terminal His-10-tagged human beta2 adrenoceptor expressed in insect Sf9 cells by surface plasmon resonance analysis
Target sequence in this assay (P07550 whole entry): as the sequence (P07550 whole entry) above

[4] = biological target: Vasopressin V2 receptor (Homo sapiens) (UniProt P30518); assay: Agonist activity at AVPR2 (unknown origin) assessed as stimulation of beta arrestin recruitment; assay type: functional
[5] = biological target: Beta-1 adrenergic receptor (Homo sapiens) (UniProt P08588); assay: Displacement of [125I]-Cyanopindolol from human beta1 adrenoceptor expressed in HEK293 cells after 90 mins by gamma counting analysis; assay type: cell-based
Beta-1 adrenergic receptor (Homo sapiens), sequence (P08588 whole entry, looked up): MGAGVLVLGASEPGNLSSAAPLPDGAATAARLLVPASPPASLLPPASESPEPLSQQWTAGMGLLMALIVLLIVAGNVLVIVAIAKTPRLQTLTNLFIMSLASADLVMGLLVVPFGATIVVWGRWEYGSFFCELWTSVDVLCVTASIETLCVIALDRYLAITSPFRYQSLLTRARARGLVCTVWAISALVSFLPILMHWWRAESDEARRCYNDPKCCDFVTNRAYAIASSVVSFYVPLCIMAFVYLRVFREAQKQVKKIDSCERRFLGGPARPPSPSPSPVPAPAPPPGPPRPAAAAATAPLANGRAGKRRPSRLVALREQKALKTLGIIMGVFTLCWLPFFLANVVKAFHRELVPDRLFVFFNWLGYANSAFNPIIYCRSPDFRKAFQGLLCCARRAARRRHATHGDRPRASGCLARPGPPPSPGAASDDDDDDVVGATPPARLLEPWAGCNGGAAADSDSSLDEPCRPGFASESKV

[6] = biological target: T1, Beta-2 adrenergic receptor; assay: Antagonist activity at human beta2 adrenoceptor expressed in HEK293 cells assessed as inhibition of isoproterenol-induced cAMP production at 100 uM after 5 mins by luciferase reporter gene assay; assay type: functional, cell-based
Target sequence in this assay (P07550 whole entry, looked up): as the sequence (P07550 whole entry) above

[7] = biological target: Vasopressin V2 receptor (Homo sapiens) (UniProt P30518); assay: Antagonist activity at AVPR2 (unknown origin) assessed as inhibition of [Arg8]-Vasopressin induced beta arrestin recruitment at 10 uM; assay type: functional
[8] = biological target: T1, Beta-2 adrenergic receptor; assay: Agonist activity at human beta2 adrenoceptor expressed in HEK293 cells assessed as stimulation of cAMP production after 5 mins by luciferase reporter gene assay; assay type: functional, cell-based
Target sequence in this assay (P07550 whole entry, looked up): as the sequence (P07550 whole entry) above

[9] = biological target: T1, Beta-2 adrenergic receptor; assay: Displacement of [125I]-Cyanopindolol from human beta2 adrenoceptor expressed in HEK293 cells after 90 mins by gamma counting analysis; assay type: cell-based
Target sequence in this assay (P07550 whole entry, looked up): as the sequence (P07550 whole entry) above

[10] = biological target: T1, Beta-2 adrenergic receptor; assay: Binding affinity to N-terminal FLAG-tagged C-terminal His-10-tagged human beta2 adrenoceptor expressed in insect Sf9 cells by surface plasmon resonance analysis in presence of dodecyl maltoside
Target sequence in this assay (P07550 whole entry, looked up): as the sequence (P07550 whole entry) above

[11] = biological target: T1, Beta-2 adrenergic receptor; assay: Antagonist activity at human beta2 adrenoceptor containing C-terminus of V2 vasopressin receptor expressed in HEK293 cells assessed as inhibition of isoproterenol-induced beta arrestin recruitment at 100 uM after 15 to 18 hrs by luciferase reporter gene assay; assay type: functional, cell-based
Target sequence in this assay (P07550 whole entry, looked up): as the sequence (P07550 whole entry) above

[12] = biological target: Vasopressin V2 receptor (Homo sapiens) (UniProt P30518); assay: Agonist activity at AVPR2 (unknown origin) assessed as stimulation of cAMP production; assay type: functional
[13] = biological target: T1, Beta-2 adrenergic receptor; assay: Agonist activity at human beta2 adrenoceptor containing C-terminus of V2 vasopressin receptor expressed in HEK293 cells assessed as stimulation of beta arrestin recruitment after 15 to 18 hrs by luciferase reporter gene assay; assay type: functional, cell-based
Target sequence in this assay (P07550 whole entry, looked up): as the sequence (P07550 whole entry) above

[14] = biological target: T1, Beta-2 adrenergic receptor; assay: Antagonist activity at human beta2 adrenoceptor containing C-terminus of V2 vasopressin receptor expressed in HEK293 cells assessed as inhibition of isoproterenol-induced beta arrestin recruitment at 10 uM after 15 to 18 hrs by luciferase reporter gene assay; assay type: functional, cell-based
[15] = biological target: T1, Beta-2 adrenergic receptor; assay: Antagonist activity at human beta2 adrenoceptor expressed in HEK293 cells assessed as inhibition of isoproterenol-induced cAMP production at 10 uM after 5 mins by luciferase reporter gene assay; assay type: functional, cell-based
[16] = biological target: T1, Beta-2 adrenergic receptor; settings: Sf9

SMILES | Kd ([1]; read-out: Kd) [nM] | inhibition [2] | Kd [3] [nM] | Activity [4] | inhibition [7] | Activity [12] | other results
FC(F)(F)c1cc(N2CCNCC2)c2ccccc2n1 | 84.2 | – | – | – | – | – | –
Clc1cncc(Cl)c1N1CCNCC1 | – | inactive | 3500 | inactive | inactive | inactive | Kic [5]: 12.9 µM; inhibition [6]: Active; Activity [8]: inactive; Kic [9]: 15 µM; Activity [10]: Active; inhibition [11]: Active; Activity [13]: inactive
Cc1ccc2nc(C(F)(F)F)cc(N3CCC(F)(F)CC3)c2c1 | 67100 | – | – | – | – | – | –
c1ccc2c(N3CCNCC3)ccnc2c1 | 348 | – | – | – | – | – | –
FC(F)(F)c1ccc2c(N3CCNCC3)ccnc2c1 | 8000 | – | – | – | – | – | –
Cc1cc(N2CCNCC2)c2ccccc2n1 | 72.5 | inactive | 93.4 | inactive | inactive | inactive | –
Cc1ccc2nc(C(F)(F)F)cc(N3CCN(C)CC3)c2c1 | 1800 | – | – | – | – | – | –
c1cc(N2CCNCC2)ccn1 | 142000 | – | – | – | – | – | –
c1ccc2c(C3CCNCC3)c[nH]c2c1 | – | inactive | 22200 | inactive | inactive | inactive | Kic [5]: 9.9 µM; inhibition [6]: Active; Activity [8]: inactive; Kic [9]: 14.1 µM; Activity [10]: Active; inhibition [11]: Active; Activity [13]: inactive
Cc1ccc2nc(C(F)(F)F)cc(N3CCOCC3)c2c1 | – | – | – | – | – | – | Kd ([1]; sf9): Not Active
Clc1ccc2c(N3CCNCC3)ccnc2c1 | 76.5 | inactive | 82.5 | inactive | inactive | inactive | inhibition [14]: Active; inhibition [15]: Active; Ka [16]: 6.62 ×10⁵ /M/s; Kic [5]: 0.152 µM; Activity [8]: inactive; Kic [9]: 0.191 µM; Activity [10]: Active; Activity [13]: inactive
